According to the EternaBench riboswitch data:

Test system: MS2 coat protein
Experiment: apparent Kd, MS2 coat protein; higher = weaker binding; RNA-MaP array; FMN 200 µM where present
How it was run: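 Designs were transcribed by stalled E. coli RNA polymerase on Illumina sequencing-chip clusters. They were titrated with SNAP-549-labelled MS2 coat protein from 0.7 or 1.5 nM, doubling to 3 µM, without and then with constant ligand. Buffer: 100 mM Tris-HCl pH 7.5, 80 mM KCl, 4 mM MgCl2, BSA, DTT, yeast tRNA, Tween-20. Green signal was normalised to red-channel RNA signal and control-cluster median Fmax. Apparent Kd is the median of filtered per-cluster binding-curve fits.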

[1] = designed as: OFF switch for flavin mononucleotide, no ligand
[2] = ligand present: flavin mononucleotide, designed as: OFF switch for flavin mononucleotide
[3] = designed as: ON switch for flavin mononucleotide, no ligand
[4] = ligand present: flavin mononucleotide, designed as: ON switch for flavin mononucleotide

| Sequence | apparent Kd [1] | apparent Kd [2] | apparent Kd [3] | apparent Kd [4] |
| --- | --- | --- | --- | --- |
| UGUGUUAUAGGAUAUACGGGUAUGUGAAUCUCUCCAUCGGUACAUGAGGAUCACCCAUGUAGAAGGAUAAGGUA | 0.0357 µM | 0.0808 µM |  |  |
| AUAAAUCAUGUAGGAUAUGCGUGGCGAAGCUAUGCAGAAGGACAUGAGGAUCACCCAUGUUUUUCCGUCUGCGUACAGACGGAA | 0.308 µM | 0.147 µM |  |  |
| GGAGCACAUAUAAACAUGAGGAUCACCCAUGUCAAAAGACAUGAGGAUAUGGAUCGGAAAACGAUCUAGAAGGCAUGGUGCUCC |  |  | 0.644 µM | 0.0295 µM |
| AAAAGGUUAGGAUAUGCCCGCCGGGUGGGAAGGCCGGGUGGGUAGAAGGGACAUGAGGAUCACCCAUGUAAAAA | 0.0486 µM | 0.02 µM |  |  |
| UUUCAGUUCACAUGAGGAUCACCCAUGUCGGUUCGCCCGGACAGAAGGCACCCAUGACAAUGCGGUGAGGAUAUGUCAACAAGG |  |  | 0.143 µM | 0.0191 µM |
| UGGUAACAUGAGGAUCACCCAUGUCAAAUGAAUCGAGGAUAUGGGAAUUAACAACACAAACUAGAAGGCGAAUUUG |  |  | 0.303 µM | 0.247 µM |
| AAGCCACAUGAGGAUCACCCAUGUAUUUGACAGCGAGGAUAUGGGCCGCCAUGACGAGCACCAGAAGGCGCUGGUA |  |  | 0.0209 µM | 0.0163 µM |
| UCCAAAUCGUAGAAGGGUGACAUGAGGAUCACCCAUGUGCAGCAACCGUGAACGGCCAUGCUGCCACAGGAUAUACGAUGGAGU |  |  | 0.0141 µM | 0.0298 µM |
| CUCUUGUUAGGAUAUCAAACCGGCGGCGGAGCCGCCGGUAGUGAGAAGGGACAUGAGGAUCACCCAUGUAAGAA | 0.0901 µM | 0.198 µM |  |  |
| CUAAUUCAUGUAGGAUAUGCGUGGCGAAGCUAUGCAGAAGGACAUGAGGAUCACCCAUGUCUUUCCGUCUGCGUACAGACGGAA | 0.0247 µM | 0.201 µM |  |  |
| GGGAAGUGAGGAUAUAUGAGAGAGGCUGAACCGGACGAGAAGUAGAAGGCACAUGAGGAUCACCCAUGUAGGGA | 0.118 µM | 0.0859 µM |  |  |
| CGUGCGUAUGUGAGGAUAUGCUGGUCCUUGGAUCGGCAGAAGGCACAUGAGGAUCACCCAUGUGGUGUCGUUCG | 0.219 µM | 0.0316 µM |  |  |
| ACGACGAAAGUCGAACGAUGUAGCAGAAGGACAUGAGGAUCACCCAUGUCAGCUGUGACCUCAAAAUAGGAUAUGCUACAUCGA | 0.0366 µM | 0.0476 µM |  |  |
| ACGACGAAAGUCGAACGAUGUAGCAGAAGGACAUGAGGAUCACCCAUGUCAGCUGUGACCAAAAUGUAGGAUAUGCUACAUCGA | 0.0711 µM | 0.0908 µM |  |  |
| GCUGCAUAUGAGAAGGCGAUCAUGAAACAUGAUCGAGGAUAUCAUGUUUACAUGAGGAUCACCCAUGUAUGGGUAUAAUGCAGC |  |  | 0.492 µM | 0.014 µM |
| UAACCUCGCGUCAGGAUAUGCGAGGACUGUGACGUGCAGAAGGGACAUGAGGAUCACCCAUGUGAAAGAAUUAA | 0.0252 µM | 0.0254 µM |  |  |
| GUGGUCAGACAUGAGGAUCACCCAUGUGGAAUAAAUAACGUCAAGGAUAUUCAAUAUAGGAUAUAGAAGAAGGUGAGAUUGGUG |  |  | 0.153 µM | 0.177 µM |
| GUUUUUCCUCAUGUACAUGAGGAACAUGAGGAUCACCCAUGUAGAAGGAAUUCUCUUAAAUUAAGUUAGGAUAUACAUAUAUUU | 0.464 µM | 0.285 µM |  |  |
| UGAGCGACCACAGGAUAUACUUGGGAAGACCGAGUAGAAGGGUGGAAGAGCGUGCAGUGACAUGAGGAUCACCCAUGUGGUUGU |  |  | 0.122 µM | 0.0822 µM |
| AUAUGACAUGAGGAUCACCCAUGUAUUCGAGCAUGAGGAUAUAUGACUCGUCAUCGGCGGAUAGAAGGCAUGGUUG |  |  | 0.0885 µM | 0.143 µM |
| UUUCCUGGAGGAUAUACAUGAGGAUCACCCAUGUGGUUCGGAUUAAGCGGCUUACGCGGUAGAAGGUUAGACUU | 0.108 µM | 0.0851 µM |  |  |

| Sequence | apparent Kd [1] | apparent Kd [2] | apparent Kd [3] | apparent Kd [4] |
| --- | --- | --- | --- | --- |
| AGCGCGGUCUCGCAGGAUAUCCACAAUCCUACAUGAGGAUCACCCAUGUCGCUGCAGGAUAUUAGGGAGAAGGGUGAUGCCGCGC |  |  | 0.0345 µM | 0.0207 µM |
| GUAGCAUACCGAGGAUAUUCAGGGCGUGAAUAAACAUGAGGAUCACCCAUGUGGCGAAAGCCUAGGGAGAAGGCGGAAUGCUAC |  |  | 0.0259 µM | 0.0191 µM |
| CGCUAUGAUGGGUUUAAUGGAGCAUAGGAUAUGCUUGUACAUGAGGAUCACCCAUGUUAUAUUGUGCAGAAGGGUGCAUUUGCG |  |  | 0.433 µM | 0.157 µM |
| AUGAGCCGAGGAGGAUAUGACGGGUGCUAAAUCACAUGAGGAUCACCCAUGUCAGAAGGCCUCGCCAUAUUUGAUGCUUUAGAG | 0.201 µM | 0.00955 µM |  |  |
| UAUGGUUAAGUCAGGAUAUGCUCGUAGAAGUCUAUGCAGAAGGGACAUGAGGAUCACCCAUGUAUGGUCGUGUU | 0.0943 µM | 0.177 µM |  |  |
| AAAAAACAUGAGGAUCACCCAUGUGAGGAUAUCGGAAAAGGAAAAAAAAAAAAGAAGACGAGAAGGCACAAAGA | 0.0484 µM | 0.0604 µM |  |  |
| AACGCUAAAGGAUAUACAUGAGGAUCACCCAUGUUGAGGAAGGUUAGAUGAGGAGUAAGUAGAAGGUUAGACGA | 0.0292 µM | 0.0257 µM |  |  |
| GCGAAUCAGUGAGGAUAUACAUAAAUUAUAACAGUAGAAGGCACAUACCUCAAGACAUGAGGAUCACCCAUGUGACAUAUCGCU | 0.258 µM | 0.488 µM |  |  |
| GUCAGCUCGUGAGGAUAUACAUGUGCUGGAAACAGCACUAUUAAAUUCACAUGAGGAUCACCCAUGUAGAAGGCACGAGCUGAU | 0.0154 µM | 0.0191 µM |  |  |
| GGAUCGAAUGUGAGGAUAUACCACUGGAUACAGUGGUAGAAGGCACAUGAGGAUCACCCAUGUCUCUACGAUCC | 0.0196 µM | 0.111 µM |  |  |
| GCUAGGCAUGUCAGGAUAUGCUGUACCUUGGUACAGCAGAAGGGACAUGAGGAUCACCCAUGUGCCUAUCUAGC | 0.0429 µM | 0.419 µM |  |  |
| UAUAUAAUAUUACACAUGAGGAUCACCCAUGUACAUGGGAUAGAGGAUAUACAAAUAUUAGUGGUGUAGAAGGUUAAUAUAUAU | 0.266 µM | 0.071 µM |  |  |
| AAAACGUGAGGAUAUACAUGAGGAUCACCCAUGUGAAACAGGAAAAACUGAAAGAAAAGUAGAAGGCACGAAAA | 0.0334 µM | 0.0501 µM |  |  |
| UCUAUGAAGAUUCGUCAAUACAGUUAGGAUAUGAGAUACAUGAGGAUCACCCAUGUGCAUGUGGAUUAGAAGGAACAAUUAUCU | 0.0332 µM | 0.0308 µM |  |  |
| UAAAAGACUAGCAAAUAGACCUUCACAUGAGGAUCACCCAUGUAGGAUAUGAGCAGAAAAUCUGCUCAGAAGGACAUGCUAGUC | 0.00338 µM | 0.0036 µM |  |  |
| UUUUAGUCAGGAUAUACAUUUUUUUAUUUAUUUAUAAUAUUACAUGAGGAUCACCCAUGUAGAAGGGACAUUUU | 0.0318 µM | 0.0265 µM |  |  |
| AAAAGACAUGAGGAUCACCCAUGUGAAAACGUAGGAGGAUAUGUCUGGAAAACAUGCUGGACAGAAGGCCUGUGUC |  |  | 0.0401 µM | 0.0221 µM |
| UUGUUAUAUGUAGGAUAUGCGUAUUAUUAUUAUGCAGAAGGACAUGAGGAUCACCCAUGUAUGUUGUUGUUAUAUAUUAUAUAU | 0.0229 µM | 0.0262 µM |  |  |
| UUUUUGUCAGGAUAUCGUUAAUUUAAUUGUUUGUAUUAGUUCGAGAAGGGACAUGAGGAUCACCCAUGUAUUUU | 0.0411 µM | 0.103 µM |  |  |
| UAUAUAUAGUAAGGAUAUGUAUUCAUUUUAUAAACAGAAGGUACUGACAUGAGGAUCACCCAUGUUUUAGUGUGGGCAUGUAGA | 0.0815 µM | 0.132 µM |  |  |
| AUAAAGUGAGGAUAUCCAAUAUAUGACAUGAGGAUCACCCAUGUUUCCACUCGUACCUCCGGAGAAGGCACAUUUU | 0.0321 µM | 0.0202 µM |  |  |
